These results are taken from ChEMBL document CHEMBL1147142, “Novel 3-O-glycosyl-3-demethylthiocolchicines as ligands for glycine and gamma-aminobutyric acid receptors” (J Med Chem, 2007).

pIC50: −log10 of the molar value.

As a reminder, the pIC50 is the IC50 on a negative log10 scale, so that one unit is a factor of ten.

Type in all cases: cell membranes, Membrane
A short description of assay [1]: Displacement of [3H]strychnine from glycine receptor in rat spinal cord synaptosomal membranes. Put shortly: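 Rat spinal cord synaptosomal membranes (stored at -80 °C, used within 2 weeks; 0.2-0.4 mg protein per 1.2 mL) incubated 10 min at 4 °C with 2 nM [3H]strychnine plus increasing concentrations of competitor in 50 mM sodium-potassium phosphate, pH 7.1. Rapid glass-fiber filtration, 0.15 M NaCl rinse. Nonspecific binding with 0.1 mM unlabeled strychnine. Triplicate points; IC50 from mean of three independent curves.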
Background: Loss of bound radioactivity is the signal in a displacement assay; it reports binding, not function.

A short description of assay [2]: Displacement of [3H]muscimol from GABAA receptor in Sprague-Dawley rat spinal cord brainstem membranes.
The nature of assay [3]: Displacement of [3H]muscimol from GABAA receptor in Sprague-Dawley rat cerebral cortex membranes.

Turning to `COc1c(O[C@@H]2O[C@H](CI)[C@@H](O)[C@H](O)[C@H]2O)cc2c(c1OC)-c1ccc(SC)c(=O)cc1[C@@H](NC(C)=O)CC2`, the negative-log IC50 (pIC50) in assay [1] was less than 4.00; in assay [2] it was 5.10; in assay [3], 4.76.
Taken in the same sequence, the figures for `COc1c(O[C@@H]2O[C@H](C)[C@@H](O)[C@H](O)[C@H]2O)cc2c(c1OC)-c1ccc(SC)c(=O)cc1[C@@H](NC(C)=O)CC2` were 5.72, 5.46 and 5.21.
The like results for `COc1c(O[C@@H]2O[C@H](CF)[C@@H](O)[C@H](O)[C@H]2O)cc2c(c1OC)-c1ccc(SC)c(=O)cc1[C@@H](NC(C)=O)CC2` were, in that order, 5.89, 5.70 and 5.42.
Consider `COc1c(O[C@@H]2O[C@H](CN=[N+]=[N-])[C@@H](O)[C@H](O)[C@H]2O)cc2c(c1OC)-c1ccc(SC)c(=O)cc1[C@@H](NC(C)=O)CC2`, for which the pIC50 in assay [1] was 5.37; in assay [2], 5.09; in assay [3], 5.11.
As for `NCC(=O)O` [GLYCINE], in assay [1], the pIC50 is 4.80.
The same measure, in the same setting: in the case of `O=C1C[C@@H]2OCC=C3CN4CC[C@]56c7ccccc7N1[C@H]5[C@H]2[C@H]3C[C@H]46` [STRYCHNINE] it was 7.85.
For the molecule `COc1c(O[C@@H]2O[C@H](CO)[C@@H](O)[C@H](O)[C@H]2O)cc2c(c1OC)-c1ccc(SC)c(=O)cc1[C@@H](NC(C)=O)CC2` [THIOCOLCHICOSIDE], the pIC50 in assay [1] is 5.82; in assay [2], 5.72; in assay [3], 5.47.
